Measured values as given in ChEMBL document CHEMBL3232996, “Synthesis and biological evaluation of novel (123)I-labeled 4-(4-iodophenyl)butanoyl-L-prolyl-(2S)-pyrrolidines for imaging prolyl oligopeptidase in vivo” (Eur J Med Chem, 2014).

Experiments:
Type in all cases: ADME, organism-based
[1] = Fraction unbound in iv dosed C57Bl/6JRccHsd mouse plasma measured at 40 mins
Method in brief: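 Male mice given 3.6 MBq tracer i.v. via lateral tail vein; blocking groups got POP inhibitor i.p. (50 µmol/kg, 10 mL/kg, 1% DMSO in 0.9% NaCl) 10 min before. Heparinized cardiac blood on ice, gamma-counted, spun 5 min at 2000 g; plasma counted, precipitated with 1.5 volumes acetonitrile, respun; cell-bound, protein-bound and free fractions expressed as % of blood activity; n = 3.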

Heart = test: Biodistribution in C57Bl/6JRccHsd mouse heart at 2.86 +/- 1.26 MBq, iv measured at 80 mins by SPECT analysis; conditions: in vivo
Method in brief: (§1)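 Organs excised at 5, 20, 40, 80 or 160 min and radioactivity gamma-counted as %ID/g (brain also as %ID). Blocking groups received KYP-2047 (50 µmol/kg, 10 mL/kg, 1% DMSO in 0.9% NaCl) i.p. 10 min before tracer. Mean ± SD, n = 2–4 per time point. Blocking compared by two-tailed Student's t test.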

[2] = Biodistribution in C57Bl/6JRccHsd mouse urine at 2.86 +/- 1.26 MBq, iv measured at 80 mins post dose pretreated with 50 umol/kg, ip prolyl oligopeptidase inhibitor KYP-2047 10 mins before compound dosing by SPECT analysis; conditions: in vivo; method in brief: as §1
Mus musculus = test: Biodistribution in C57Bl/6JRccHsd mouse tongue at 2.86 +/- 1.26 MBq, iv measured at 80 mins post dose pretreated with 50 umol/kg, ip prolyl oligopeptidase inhibitor KYP-2047 10 mins before compound dosing by SPECT analysis; conditions: in vivo; method in brief: as §1
Thyroid gland = test: Biodistribution in C57Bl/6JRccHsd mouse thyroid at 2.86 +/- 1.26 MBq, iv measured at 160 mins by SPECT analysis; conditions: in vivo; method in brief: as §1
Blood [3] = test: Biodistribution in C57Bl/6JRccHsd mouse blood at 2.86 +/- 1.26 MBq, iv measured at 20 mins by SPECT analysis; conditions: in vivo; method in brief: as §1
Blood [4] = test: Biodistribution in C57Bl/6JRccHsd mouse blood at 2.86 +/- 1.26 MBq, iv measured at 20 mins post dose pretreated with 50 umol/kg, ip prolyl oligopeptidase inhibitor KYP-2047 10 mins before compound dosing by SPECT analysis; conditions: in vivo; method in brief: as §1
[5] = Fraction unbound in iv dosed C57Bl/6JRccHsd mouse plasma measured at 20 mins
Method in brief: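 Mice got tracer i.v., some after i.p. KYP-2047 (50 µmol/kg) 10 min before. Cardiac blood was collected at 20, 40, 80 or 160 min and spun 5 min at 2000 g into cells and plasma. Plasma was precipitated with acetonitrile and pellet and supernatant were gamma-counted. Activity in cells, protein-bound and free plasma is given as % of total blood activity, n = 3.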

N#C[C@@H]1CCCN1C(=O)[C@@H]1CCCN1C(=O)CCCc1ccc([123I])cc1
fraction unbound at 40 min [1]: 0.08 | Drug uptake (Heart): 12.2 % ID/g | Drug uptake [2]: 45.24 % ID/g | Drug uptake (Mus musculus): 1.44 % ID/g | Drug uptake (Thyroid gland): 9.4 % ID/g | Drug uptake (Blood [3]): 8.5 % ID/g | Drug uptake (Blood [4]): 10.9 % ID/g | fraction unbound at 20 min [5]: 0.03
